Paper PMC8010999 (Journal of medicinal chemistry, 2020)
Values belong to the compound of their own block, whether it stands above or below them.

Tests used:
[1] = target: T1, rhMMP-7 (Homo sapiens, UniProt P09237); experiment: MMP affinity determination; assay type: biochemical; conditions: relative to CGA
T1 sequence (P09237 95-267): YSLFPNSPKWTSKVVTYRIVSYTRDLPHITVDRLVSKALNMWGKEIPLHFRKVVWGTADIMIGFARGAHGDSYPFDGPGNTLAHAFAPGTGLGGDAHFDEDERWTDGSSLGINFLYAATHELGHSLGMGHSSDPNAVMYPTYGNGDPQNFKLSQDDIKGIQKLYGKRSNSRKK
In short: (§1)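 Inhibition constants were derived from the kinetic effect of the test compound on MMP cleavage of the fluorogenic substrate Mca-Lys-Pro-Leu-Gly-Leu-Dpa-Ala-Arg-NH2. Conditions: 50 mM Tris/HCl pH 6.8, 10 mM CaCl2, 25 °C, with 0.2–0.5 nM enzyme. […] Fluorescence was monitored, and Ki was obtained by the Horovitz–Levitzki method.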

[2] = target: rhMMP-12 (Homo sapiens, UniProt P39900); experiment: MMP affinity determination; assay type: biochemical
Sequence of rhMMP-12 (P39900 106-470): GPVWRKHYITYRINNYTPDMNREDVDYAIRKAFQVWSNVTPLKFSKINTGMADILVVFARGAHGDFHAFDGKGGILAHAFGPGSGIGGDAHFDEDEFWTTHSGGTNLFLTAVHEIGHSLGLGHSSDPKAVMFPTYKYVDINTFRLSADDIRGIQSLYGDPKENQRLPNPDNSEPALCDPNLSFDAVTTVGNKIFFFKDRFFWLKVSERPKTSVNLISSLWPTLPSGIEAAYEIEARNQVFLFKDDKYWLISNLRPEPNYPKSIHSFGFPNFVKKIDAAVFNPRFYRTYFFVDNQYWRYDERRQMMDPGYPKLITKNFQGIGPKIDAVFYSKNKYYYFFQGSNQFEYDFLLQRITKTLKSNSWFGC
In short: as §1

[3] = target: MMP-12 (Mus musculus, UniProt P34960); experiment: 99mTc-AGA-2 binding specificity; conditions: co-incubation with 500-fold molar excess, P < 0.001
Sequence of MMP-12 (P34960 110-473): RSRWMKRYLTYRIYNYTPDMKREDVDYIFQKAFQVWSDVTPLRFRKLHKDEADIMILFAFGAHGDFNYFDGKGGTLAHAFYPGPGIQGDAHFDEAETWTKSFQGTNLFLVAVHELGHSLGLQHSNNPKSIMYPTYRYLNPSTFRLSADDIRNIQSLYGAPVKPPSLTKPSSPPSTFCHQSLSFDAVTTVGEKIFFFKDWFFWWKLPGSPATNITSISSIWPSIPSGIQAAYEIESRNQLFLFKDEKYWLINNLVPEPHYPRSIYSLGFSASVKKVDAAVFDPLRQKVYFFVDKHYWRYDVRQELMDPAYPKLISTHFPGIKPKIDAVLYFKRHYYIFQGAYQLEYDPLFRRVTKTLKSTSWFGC
In short: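 Tissues came from Apoe−/− mice given angiotensin II (1,000 ng/kg/min) by subcutaneous minipump for 4 weeks. Tracer binding was compared in aneurysmal aorta and in normal-size infrarenal aorta, with or without MMP inhibitors.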

drop in potency for MMP-7 on ring opening from cyclic CGA to acyclic AGA [1]: 10 fold
drop in potency for MMP-12 on ring opening from cyclic CGA to acyclic AGA ([2]; relative to CGA): 10 fold
effect on 99mTc-AGA-2 binding to AAA tissue [3]: significantly reduced
SMILES: CC(C)C[C@H](CC(=O)NO)C(=O)N[C@@H](Cc1ccccc1)C(=O)O [AGA]

selectivity for rhMMP-12 relative to rhMMP-7 ([2]; against rhMMP-7): at least 12 folds
SMILES: CC(C)C[C@H]1C(=O)N[C@H](C(=O)N[C@@H](CCC(=O)O)C(=O)O)Cc2ccc(cc2)OCCC[C@@H]1C(=O)NO [CGA-1]

SMILES: CC(C)C[C@H]1C(=O)N[C@H](C(=O)O)Cc2ccc(cc2)OCCC[C@@H]1C(=O)NO [CGA]
selectivity for rhMMP-12 relative to rhMMP-13 ([2]; against rhMMP-13): 28 folds

effect on 99mTc-AGA-2 binding to AAA tissue [3]: significantly reduced
SMILES: CNC(=O)[C@H](Cc1c[nH]c2ccccc12)NC(=O)[C@@H](CC(=O)NO)CC(C)C [GM6001, reference compound]
